# Assay results from PMC3683132 (ACS chemical biology, 2013).
# Experiments:
# [1] = system: (CUG)960 foci in HeLa cells transfected with DMPK-CUG960 and GFP-MBNL1; assay: FISH / confocal microscopy of ribonuclear foci in fixed DM1 cell model; assay type: cell-based; conditions: 50 µM, 48 h
# How it was run: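 HeLa cells (ca. 120,000/well, on coverslips) were co-transfected next day at 70–80% confluence with 500 ng DMPK–CUG960 (or CUG0 control) and 500 ng GFP-MBNL1 plasmids using Lipofectamine. After 4 h the medium was changed and test compound added (20–100 µM) for two days; 50 µM spermine served as the control compound. Cells were fixed (4% PFA), permeabilized and probed with Cy3-(CAG)10 for 2 h at 37 °C. Nuclei were stained with TO-PRO-3 and scored by confocal microscopy; results are mean ± standard error of ≥3 independent experiments with two-tailed p-values.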
# [2] = system: insulin receptor (IR) pre-mRNA alternative splicing; assay: IR splicing assay; assay type: cell-based; conditions: 50 µM, DM1 cell model
smiles,measurement,setting,value
"NCCCNCCCCNCCCN [spermine, reference compound]",effect on (CUG)960 foci,[1],no effect
same,effect on the IR mis-splicing,[2],no effect
